Shown are actives, neighbours in structure and some others; about 3.9% of the full set was active somewhere.
CHRM1 PAM: positive allosteric modulators of human M1 muscarinic receptor; 360,000 compounds, 0.088% hits; AID 588819; P11229; activation, % at 3 µM; CHO-K1 hM1, Fluo-8 calcium fluorescence, ACh EC20; 0% = ACh EC20, 100% = maximal ACh; in the data active = activation above about 19%, passing the limit was not always enough
TAAR1 agonist: human TAAR1 agonism; CHO RD-HGA16 TAAR1, Fluo-8 calcium fluorescence; vehicle wells 0%, saturating PEA agonist 100%; 360,000 compounds, 0.99% hits; activation, % at 3 µM; AID 624467;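 active = activation above the mean activation of all test compounds in the run plus 3 SD, cut at about 38% in these data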
Target sequence (Q96RJ0 whole entry, looked up): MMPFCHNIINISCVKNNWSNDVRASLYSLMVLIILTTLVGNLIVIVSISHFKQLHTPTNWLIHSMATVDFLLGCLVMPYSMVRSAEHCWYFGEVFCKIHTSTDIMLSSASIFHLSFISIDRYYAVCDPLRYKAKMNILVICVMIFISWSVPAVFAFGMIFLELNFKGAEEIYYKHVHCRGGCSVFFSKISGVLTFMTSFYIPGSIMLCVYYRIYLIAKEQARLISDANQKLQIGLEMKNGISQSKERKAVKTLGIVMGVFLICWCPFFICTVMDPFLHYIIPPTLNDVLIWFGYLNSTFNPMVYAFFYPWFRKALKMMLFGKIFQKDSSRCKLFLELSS
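Test system: RD-HGA16 (CHO) cells co-expressing Gα16 and hTAAR1 / Benchmarks: DMSO vehicle as 0%, PEA at EC100 as 100% / Repeats: no replicates (n 1) / Measure: % activation from peak over basal fluorescence ratio, DMSO-to-PEA scaled / Timing: 17-24 h plating, Fluo-8 75 min 37 °C, 30 min RT / Technique: kinetic Fluo-8 calcium fluorescence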
M1 antag: blocks human M1 muscarinic receptor. P11229. CHO-K1 hM1, Fluo-8 calcium fluorescence, ACh EC80 antagonist. inhibition, % at 3 µM. 360,000 compounds, 1.3% hits;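 active = percent inhibition above its own plate's cutoff, namely the mean of that plate's compound wells plus 3 SD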;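 note: peak over basal fluorescence ratio during 140 s after agonist addition; 0% = ACh EC80 plus DMSO and 100% = DMSO alone without agonist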
HTR2A ag: agonists of mouse serotonin 5-HT2A receptor (HTR2A). CHO-K1 mHTR2A beta-arrestin complementation, luminescence; percent of 30 µM serotonin response. activation, % at 7.6 µM. 360,000 compounds, 0.66% hits. AID 624169;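 active = activation above a run cutoff, the mean activation of all tested compounds plus 3 SD, cut at about 14% in these data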;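 note: 0% = plate median of compound wells and 100% = 30 µM serotonin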
TAAR1 antag: antagonists of human TAAR1; 360,000 compounds, 1.5% hits; AID 624466; Q96RJ0; CHO RD-HGA16 TAAR1, Fluo-8 calcium fluorescence, antagonist; inhibition, % at 3 µM;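 active = inhibition above a per-plate cutoff, the mean inhibition of test compounds on that plate plus 3 SD, cut at about 49% in these data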;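 note: 0% = DMSO plus EC80 beta-PEA response and 100% = DMSO alone without agonist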
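Assay system: RD-HGA16 CHO cells with stable hTAAR1 and Gα16 / Reagent: EC80 β-phenethylamine stimulus / Doses: 3 µM, single point / Timing: dye loading 75 min at 37 °C, then 30 min room temperature / Measured by: Fluo-8 intracellular calcium dye fluorescence, real-time kinetic reads / Controls: vehicle wells and EC80 agonist wells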
CHRM1 agonist: activates human CHRM1 receptor; P11229; CHO-K1 hM1, Fluo-8 calcium fluorescence, agonist mode; 0% DMSO, 100% acetylcholine EC100; activation, % at 3 µM; 360,000 compounds, 0.33% hits; AID 588814;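 active = activation above the run's mean compound activation plus 3 SD, cut at about 16% in these data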;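 note: peak over basal fluorescence ratio within a 140 s kinetic read after compound addition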
OPRM1 ag: counter-screen for mouse HTR2A agonists: human mu opioid receptor agonists. shares compounds with HTR2A ag. U2OS OPRM1 beta-arrestin PathHunter, luminescence; DMSO 0%, DAMGO 9.3 µM 100%. activation, % at 9.3 µM. 2,300 compounds, 5.3% hits;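 active = mean activation above the mean of DMSO-only wells plus 3 SD, cut at about 0.5% in these data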
m5-HT2A ag conf: mouse HTR2A agonism confirmed; shares compounds with HTR2A ag; AID 624381; activation, % at 7.6 µM; CHO-K1 PathHunter beta-arrestin recruitment, luminescence; DMSO 0%, 30 µM serotonin 100%; 2,300 compounds, 19% hits;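 active = mean activation across triplicates above the hit threshold derived in the original primary screen, cut at about 15% in these data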
An asterisk follows results filed as active.

Screening COCCNC(=O)c1cc(S(=O)(=O)N2CCOCC2)ccc1SCc1cccc(OC)c1OC returned CHRM1 PAM 6, TAAR1 agonist 8, M1 antag -4, HTR2A ag 7, TAAR1 antag -16 and CHRM1 agonist -4.
Screening CC(C)C[C@@H](COc1ccccc1)N1CCN(Cc2ccccc2)CCC1=O returned TAAR1 agonist 1 and TAAR1 antag -7.
CC(C)C(NC(=O)c1ccc(C(C)(C)C)cc1)C(=O)NCC(c1ccccc1)N(C)C (stereo unspecified) was read as CHRM1 PAM -1, TAAR1 agonist 2, M1 antag -4, HTR2A ag -8, TAAR1 antag -29 and CHRM1 agonist -8.
CCOc1ccc(CCNC(=O)C2=C(C)C(=O)OC23CCC(C)CC3)cc1 (stereo unspecified) was read as CHRM1 PAM 1, TAAR1 agonist 1, M1 antag -2, HTR2A ag 16*, TAAR1 antag -2, CHRM1 agonist -6, OPRM1 ag 0 and m5-HT2A ag conf -3.
Screening CC(C)NC(=O)N(C)C[C@H]1Oc2cc(C#Cc3ccc(F)cc3)ccc2S(=O)(=O)N([C@H](C)CO)C[C@H]1C returned CHRM1 PAM -2, TAAR1 agonist 8, M1 antag -12, HTR2A ag 41*, TAAR1 antag -4, CHRM1 agonist 0, OPRM1 ag -1 and m5-HT2A ag conf 24*.
Screening Cn1ncc2c(Nc3ccc(Br)cc3)nc(Nc3ccc(Br)cc3)nc21 returned CHRM1 PAM 1, TAAR1 agonist 3, M1 antag -2, HTR2A ag 0, TAAR1 antag -22 and CHRM1 agonist -2.
For CCN(CC(=O)Nc1c(F)cccc1F)C(=O)c1ccc(N2CCCCC2)c([N+](=O)[O-])c1 the results were CHRM1 PAM 1, TAAR1 agonist 2, M1 antag 9, HTR2A ag 15*, TAAR1 antag -4, CHRM1 agonist 4, OPRM1 ag 0.7* and m5-HT2A ag conf 8.
For CCOc1ccc(CN2CCN(C(=O)c3ccco3)CC2)cc1 the results were CHRM1 PAM 17, TAAR1 agonist 3, M1 antag -24, HTR2A ag 24*, TAAR1 antag 0, CHRM1 agonist 1, OPRM1 ag 0 and m5-HT2A ag conf 130*.
For COc1ccc(C(=O)NCC(=O)OCC(=O)c2cc(OC)c(OC)c(OC)c2)cc1OC the results were CHRM1 PAM 6, TAAR1 agonist 9, M1 antag -9, HTR2A ag 15*, TAAR1 antag -13, CHRM1 agonist -4, OPRM1 ag -1 and m5-HT2A ag conf 0.
COc1cc(S(=O)(=O)NCC(c2ccco2)N2CCCCC2)ccc1NC(C)=O (stereo unspecified) was read as CHRM1 PAM 10, TAAR1 agonist 4, M1 antag -5, HTR2A ag 3, TAAR1 antag -9 and CHRM1 agonist -2.
`COc1cccc(-c2nc(-c3cccc(C)c3)nc3cc(Cl)ccc23)c1` gave TAAR1 agonist -1, HTR2A ag 17*, TAAR1 antag -3, OPRM1 ag 0 and m5-HT2A ag conf -1.
`Cc1ccsc1C(=O)N1CCC1(C)C(=O)NS(=O)(=O)c1ccc(C#N)cc1` (stereo unspecified) gave CHRM1 PAM 1, TAAR1 agonist 1, M1 antag -6, HTR2A ag -3, TAAR1 antag -16 and CHRM1 agonist -3.
CC(=O)c1c(NCc2ccccc2)nc(=O)n(-c2ccccc2)c1C was read as CHRM1 PAM 10, TAAR1 agonist 9, M1 antag -12, HTR2A ag 1, TAAR1 antag 10 and CHRM1 agonist -5.
Screening COc1ccc(NC(=O)Nc2ccc3c(c2)C(=O)N([C@H](C)CO)C[C@H](C)[C@@H](CN(C)S(=O)(=O)c2ccc(F)cc2)O3)cc1 returned CHRM1 PAM 11, TAAR1 agonist 7, M1 antag -6, HTR2A ag 18*, TAAR1 antag 8, CHRM1 agonist -8, OPRM1 ag -1 and m5-HT2A ag conf -3.
`O=C(c1cccc(C(F)(F)F)c1)C1CCCN(C(=O)CCCN2CCCC2=O)C1` (stereo unspecified) gave CHRM1 PAM -4, TAAR1 agonist 3, M1 antag 6, HTR2A ag -3, TAAR1 antag 6 and CHRM1 agonist -9.
`O=C(CSc1nc(-c2cccs2)nc2ccccc12)NC1CCS(=O)(=O)C1` (stereo unspecified) gave CHRM1 PAM 2, TAAR1 agonist 0, M1 antag -2, HTR2A ag 19*, TAAR1 antag 0, CHRM1 agonist -3, OPRM1 ag 0.5* and m5-HT2A ag conf -2.
Screening CC(C)(C)S(=O)N1Cc2cc(C(=O)Nc3ccc(-c4ccccc4)cc3)nc(-c3cccc(-c4cc5ccccc5o4)c3)c2[C@@H]1CCO (stereo partly specified) returned CHRM1 PAM 13, TAAR1 agonist 0, M1 antag -30, HTR2A ag 1, TAAR1 antag -23 and CHRM1 agonist 0.
Screening CCc1ccc(NC(=O)Cn2nnc(C(=O)NCCc3ccc(OC)c(OC)c3)c2N)cc1 returned CHRM1 PAM 14, TAAR1 agonist 11, M1 antag -13, HTR2A ag 17*, TAAR1 antag -56, CHRM1 agonist 0, OPRM1 ag 0 and m5-HT2A ag conf 2.
`Cc1ccc(/C=N/c2sc3c(c2C#N)CCCCC3)o1` gave CHRM1 PAM 8, TAAR1 agonist 6, M1 antag -11, HTR2A ag 16*, TAAR1 antag -7, CHRM1 agonist -4, OPRM1 ag 0 and m5-HT2A ag conf 16*.
Screening Cc1nc2cc(Oc3nc(NCCN(C)C)nc4ccsc34)ccc2s1 returned CHRM1 PAM -2, TAAR1 agonist 4, M1 antag -6, HTR2A ag 34*, TAAR1 antag -31, CHRM1 agonist -8, OPRM1 ag -1 and m5-HT2A ag conf 4.
For COCc1[nH]nc2c1C(c1ccccc1)NC2=O (stereo unspecified) the results were TAAR1 agonist 1 and TAAR1 antag -29.
